According to article PMC2854254 (Cell communication & adhesion, 2009):
Like-named read-outs stand apart in the source and are kept apart here.

Columns and labels:
mPanx1-GFP [1] = molecular target: T1, mPanx1-GFP (Mus musculus, UniProt Q9JIP4); assay: Inside-out single channel patch clamp on Rin-m cells transfected with Panx1-GFP; format: cell-based; settings: for Effect on open time of Panx1-GFP channel: inside-out patch
Summary of the method: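 Rin-m cells grown in RPMI with 5% fetal calf serum, under passage 20. Transfected overnight with 2 μg mPanx1-GFP via lipofectamine, then replated 24–36 h. Inside-out single-channel recordings at room temperature on brightly fluorescent cells. Bath pH 7.4 NaCl/Hepes; pipette CsCl/EGTA with 1 mM ATP. Test compound perfused 20 s, then washed out. Mean channel open time compared before, during and after.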

untagged mPanx1 = untagged mPanx1 (Mus musculus, UniProt Q9JIP4); format: cell-based
Sequence of untagged mPanx1 (Q9JIP4 whole entry, the tested form may be a part): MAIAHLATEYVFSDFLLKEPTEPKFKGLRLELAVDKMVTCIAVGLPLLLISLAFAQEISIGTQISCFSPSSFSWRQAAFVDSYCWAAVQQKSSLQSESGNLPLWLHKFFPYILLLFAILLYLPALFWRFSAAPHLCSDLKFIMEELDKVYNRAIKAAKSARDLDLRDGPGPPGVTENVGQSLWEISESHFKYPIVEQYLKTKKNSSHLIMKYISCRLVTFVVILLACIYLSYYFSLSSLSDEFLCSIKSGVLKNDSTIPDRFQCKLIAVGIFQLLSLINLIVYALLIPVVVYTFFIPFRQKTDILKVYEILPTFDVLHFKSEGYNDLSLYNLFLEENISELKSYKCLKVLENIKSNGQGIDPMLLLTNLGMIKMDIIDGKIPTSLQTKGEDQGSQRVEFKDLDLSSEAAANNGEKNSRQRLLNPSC
Summary of the method: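 Neuro2A cells transfected with untagged mPanx1 construct. Whole-cell recording at room temperature on cells held at −60 mV, with pH 7.4 external and CsCl/EGTA/ATP pipette solutions. Channels activated by 10-s voltage ramps from −60 to +100 mV. Test compound superfused during ramps, then washed out to test reversibility.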

mPanx1-GFP [2] = molecular target: T1, mPanx1-GFP; assay: Whole cell patch clamp of depolarization-induced; format: cell-based
Summary of the method: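 Neuro2A cells in DMEM with 10% FCS, lipofectamine-transfected with mPanx1-GFP, recorded 24–36 h after replating. Whole-cell clamp at room temperature, held at −60 mV. Pipette CsCl/EGTA with 1 mM ATP. Currents evoked by 10-s ramps from −60 to +100 mV at 20-s intervals; kinetics from +100 mV current over 8.5 min. Test compound superfused at 1 nM–1 mM, washed out after a stable plateau. Dose-response curves; timing by ANOVA with Dunnett's test.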

adenosine receptors = settings: ref Weiss et al., 2003; cited from earlier work
[3] = tested on: C×46 hemichannels and Panx1 channels; settings: oocytes; ref Bruzzone et al, 2006; cited from earlier work
murine erythrocytes = settings: ref Skals et al, 2009; cited from earlier work
human erythrocytes = settings: ref Skas et al, 2009; cited from earlier work
astrocytes = settings: nanomolar concentrations, ref Suadicani et al, 2006; cited from earlier work
Panx1 = settings: nanomolar concentrations, astrocytes; ref Iglesias et al, 2008, 2009; cited from earlier work
[4] = 100 nM, listed as mefloquine from Bioblocks
[5] = 100 nM, listed as mefloquine from Sigma

T1 sequence (Q9JIP4 whole entry, the tested form may be a part): as above

With `OC(c1cc(C(F)(F)F)nc2c(C(F)(F)F)cccc12)C1CCCCN1` (racemic) [(±)-erythro-(R*/S*)-mefloquine] the “Effect on open time of Panx1-GFP channel” value (mPanx1-GFP [1]; 100nM perfused for 20 seconds) was “decreased”, the “Effect on open time of Panx1-GFP channel” value (mPanx1-GFP [1]; 1 μM) was “did not appreciably affect” and the “Mean open time of Panx1 channel after washout” value (mPanx1-GFP [1]; after washout of 100nM) was “restored”. For the same compound, the “Effect on untagged Panx1 currents” value (untagged mPanx1; 10 nM) was “similarly reduced”, the “Effect on untagged Panx1 currents” value (untagged mPanx1; [4]) was “similarly reduced” and the “Effect on untagged Panx1 currents” value (untagged mPanx1; [5]) was “not affected”. The “Effect on untagged Panx1 currents” value (untagged mPanx1; 1μM) was “not affected”, the “Time required for 50% blockade of Panx1 currents” value (“Time required for 50% blockade” below) (mPanx1-GFP [2]) was 1.5 min and the “Effect on Panx1-GFP currents evoked by depolarizing voltage ramps” value (from here on “Effect on Panx1-GFP currents evoked”) (mPanx1-GFP [2]; 10 nM) was “similarly reduced”. For the same compound, the “Effect on Panx1-GFP currents evoked” value (mPanx1-GFP [2]; 100 nM) was “substantially reduced”, the “Time at which current amplitudes were significantly reduced compared to control” value (mPanx1-GFP [2]; 100 nM, currents at +100mV) was 1.5 min and the “Effect on Panx1-GFP currents evoked” value (mPanx1-GFP [2]; [4]) was “similarly reduced”. The “Effect on Panx1-GFP currents evoked” value (mPanx1-GFP [2]; [5]) was “not affected”, the “Effect on Panx1-GFP currents evoked” value (mPanx1-GFP [2]; 1μM) was “not affected” and the “Effect on Panx1-GFP currents evoked” value (mPanx1-GFP [2]; 100μM) was “only minimally blocked”. For the same compound, the “Time required for 50% blockade” value (mPanx1-GFP [2]; applied at 100nM) was 0.5 min and the “Times less potent than erythro-mefloquine racemate from the two other sources” value (mPanx1-GFP [2]; compared with Bioblocks and NCI-NIH racemate) was 10,000 times.

For `OC(c1cc(C(F)(F)F)nc2c(C(F)(F)F)cccc12)C1CCCCN1` (single isomer, unassigned; (-)) [(−)-erythro- enantiomer, (−)-erythro-(11S/2′R)-MFQ], the “Binding to adenosine receptors” value (adenosine receptors) is given as “bind”.

With `O[C@H](c1cc(C(F)(F)F)nc2c(C(F)(F)F)cccc12)[C@H]1CCCCN1` [(−)-threo-(11R/2′R)-mefloquine] the “Effect on Panx1-GFP currents evoked” value (mPanx1-GFP [2]; 1μM) was “prevented” and the “Time required for 50% blockade” value (mPanx1-GFP [2]; applied at 10μM) was 1.5 min.

For `CC1(C)[C@@H](OC(=O)CCC(=O)O)CC[C@]2(C)[C@H]3C(=O)C=C4[C@@H]5C[C@@](C)(C(=O)O)CC[C@]5(C)CC[C@@]4(C)[C@]3(C)CC[C@@H]12` [carbenoxolone], the “Difference in potency for blockade between C×46 hemichannels and Panx1 channels” value [3] is given as 5–10 fold.

For `O=C(O)c1ccccc1Nc1cccc(C(F)(F)F)c1` [flufenamic acid], the “Difference in potency for blockade between C×46 hemichannels and Panx1 channels” value [3] is given as 5–10 fold.

For `OC(c1cc(C(F)(F)F)nc2c(C(F)(F)F)cccc12)C1CCCCN1` (centres unmarked) [mefloquine], the “Concentration required for prevention of HIyA-induced hemolysis” value (murine erythrocytes) is given as “above 10 μM”, the “Concentration required for prevention of HIyA-induced hemolysis” value (human erythrocytes) is given as “above 10 μM” and the “Effect on dye uptake evoked by P2X7 receptor stimulation” value (astrocytes) is given as “block”. The “Effect on depolarization- and BzATP-evoked Panx1 currents” value (Panx1) was “inhibit”.
